Test [1] deals with Potassium-transporting ATPase (Sus scrofa, UniProt P19156). Put plainly: Inhibition of K+ -stimulated gastric ATPase activity was measured using lyophilized gastric vesicles at pH 7. Format: tissue-based, Stomach. The method, boiled down: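 K+-stimulated ATPase activity was measured in lyophilized (permeabilized) gastric vesicles at pH 7. The value is an IC50, or percent inhibition at the stated concentration where no IC50 could be determined.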

Test [2] concerns the target Potassium-transporting ATPase (Rattus norvegicus) (UniProt P09626+P18598). Put plainly: Inhibition of pentagastrin-stimulated gastric acid secretion at a single dose of 10 umol/kg. The following applies: Stomach. Format: functional. The method, boiled down:
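Anesthetized, lumen-perfused rats were given pentagastrin to stimulate gastric acid secretion, and compounds were given iv. The value is an ED50 (µmol/kg iv) with 95% confidence limits, or percent inhibition ± SEM at a single 10 µmol/kg iv dose.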

Potassium-transporting ATPase, sequence (P18434 whole entry): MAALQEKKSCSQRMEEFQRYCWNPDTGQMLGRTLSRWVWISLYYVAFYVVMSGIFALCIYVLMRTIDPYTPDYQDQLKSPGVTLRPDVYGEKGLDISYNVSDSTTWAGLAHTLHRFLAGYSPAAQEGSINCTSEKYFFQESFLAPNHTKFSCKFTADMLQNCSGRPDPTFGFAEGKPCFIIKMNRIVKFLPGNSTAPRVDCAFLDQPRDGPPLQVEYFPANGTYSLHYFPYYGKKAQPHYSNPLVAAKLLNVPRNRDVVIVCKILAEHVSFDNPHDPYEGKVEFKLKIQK
Potassium-transporting ATPase, sequence (P19156 whole entry): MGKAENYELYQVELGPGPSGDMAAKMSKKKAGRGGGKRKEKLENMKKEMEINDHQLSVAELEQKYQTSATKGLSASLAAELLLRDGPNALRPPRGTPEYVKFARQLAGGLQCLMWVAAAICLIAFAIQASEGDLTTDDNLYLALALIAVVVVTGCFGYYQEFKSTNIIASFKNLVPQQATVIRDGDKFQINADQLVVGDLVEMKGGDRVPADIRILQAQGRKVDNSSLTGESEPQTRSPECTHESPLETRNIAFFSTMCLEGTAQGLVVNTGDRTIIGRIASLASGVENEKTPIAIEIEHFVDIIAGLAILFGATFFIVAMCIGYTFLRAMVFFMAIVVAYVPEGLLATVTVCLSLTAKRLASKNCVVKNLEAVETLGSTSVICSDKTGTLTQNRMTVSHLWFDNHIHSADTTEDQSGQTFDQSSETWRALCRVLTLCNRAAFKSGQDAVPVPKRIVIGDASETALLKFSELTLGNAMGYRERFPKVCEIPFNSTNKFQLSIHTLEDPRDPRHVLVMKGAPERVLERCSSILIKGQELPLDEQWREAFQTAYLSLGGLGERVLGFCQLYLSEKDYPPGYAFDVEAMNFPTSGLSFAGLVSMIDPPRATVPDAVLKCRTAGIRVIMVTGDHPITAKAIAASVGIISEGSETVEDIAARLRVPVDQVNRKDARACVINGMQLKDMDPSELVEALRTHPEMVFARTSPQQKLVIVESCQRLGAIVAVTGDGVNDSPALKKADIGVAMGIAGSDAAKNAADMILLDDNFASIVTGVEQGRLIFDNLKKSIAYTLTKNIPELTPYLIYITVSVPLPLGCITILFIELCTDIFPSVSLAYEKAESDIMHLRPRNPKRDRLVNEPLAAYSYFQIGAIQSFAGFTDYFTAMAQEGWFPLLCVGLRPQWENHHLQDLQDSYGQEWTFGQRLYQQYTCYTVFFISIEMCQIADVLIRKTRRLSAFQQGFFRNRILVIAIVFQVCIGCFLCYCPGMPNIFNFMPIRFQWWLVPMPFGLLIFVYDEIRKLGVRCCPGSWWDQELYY

Take `CCCC(=O)c1cnc2c(N)cccc2c1Nc1ccccc1C`: the IC50 (commonly the concentration needed to halve the response being measured) in test [1] worked out at 6000 nM. Further, the inhibition (in general, the relative decrease from the control value, in per cent) in test [2] was 59%.

With `CCCC(=O)c1cnc2c(N)cccc2c1Nc1c(C)cccc1C`, in test [1], inhibition was half-maximal at 5800 nM (IC50). The same molecule had an inhibition in test [2] of 57%.

Molecule `CCCC(=O)c1cnc2c(OCCO)cccc2c1Nc1ccc(O)cc1C` showed a half-inhibitory concentration (IC50) in test [1] of 210 nM. Further, the inhibition in test [2] was determined as 70%.

The molecule `CCCC(=O)c1cnc2c(OC)cccc2c1Nc1c(C)cc2c(c1C)OCO2` yielded an inhibition in test [2] of 51%.

As to `CCCC(=O)c1cnc2c(OCCCC(=O)OCC)cccc2c1Nc1ccccc1C`, the IC50 in test [1] was 1600 nM. Moreover, in test [2], the inhibition came out at 52%.

In test [1], `CCCC(=O)c1cnc2c(OC)cc(O)cc2c1Nc1ccccc1C` registered an IC50 of 1300 nM. In test [2], the inhibition came to 63%.

`CCCC(=O)c1cnc2c(C3OC3CO)cccc2c1Nc1ccccc1C` (stereo in doubt; 29b) [listing 1 of 2 here] yielded an inhibition in test [2] of 52%.

The molecule `COCCOc1cccc2c(Nc3ccc(F)cc3C)c(C(=O)C(C)C)cnc12` displayed an IC50 in test [1] of 1700 nM. The molecule also had an inhibition in test [2] of 57%.

On to `CCCC(=O)c1cnc2ccc(O)cc2c1Nc1ccccc1C`, for which, in test [1], half-maximal inhibition (IC50) required 240 nM. In test [2], this molecule returned an inhibition of 58%.

As to `CCCC(=O)c1cnc2ccc(OC)cc2c1Nc1ccccc1C`, in test [1], the IC50 is 7000 nM. In test [2], this molecule registered an inhibition of 59%.

Turning to `CCCC(=O)c1cnc2c(OC)cccc2c1Nc1c(OC)cc(OC)cc1OC`, half-maximal inhibition in test [1] (IC50) required 4600 nM. The same molecule returned an inhibition in test [2] of 24%.

With `CCCC(=O)c1cnc2c(NCCO)cccc2c1Nc1ccccc1C`, it took 7100 nM to reach half-maximal inhibition in test [1] (IC50). Moreover, the inhibition in test [2] was 62%.

In test [1], `CCCC(=O)c1c(C)nc2ccccc2c1Nc1ccccc1C` yielded an IC50 of 34000 nM.

For `CCCC(=O)c1cnc2c(CC(=O)O)cccc2c1Nc1ccccc1C`, inhibition in test [1] was half-maximal at 7200 nM (IC50). Besides, in test [2], the inhibition amounted to 24%.

`CCCC(=O)c1cnc2c(C)cccc2c1Nc1ccccc1Cl` yielded an IC50 in test [1] of 6300 nM.

As for `CCCC(=O)c1cnc2c(OC)cccc2c1Nc1cc(C)ccc1C`, the IC50 in test [1] came out at 2500 nM. The same molecule showed an inhibition in test [2] of 48%.

The molecule `CCCC(=O)c1cnc2c(C(C)=O)cccc2c1Nc1ccccc1C` yielded an IC50 in test [1] of 1500 nM. The same molecule displayed an inhibition in test [2] of 37%.

Molecule `CCCC(=O)c1cnc2c(OCCCc3nc4ccccc4[nH]3)cccc2c1Nc1c(C)cccc1C` had an IC50 in test [1] of 1400 nM. Moreover, the inhibition in test [2] turned out to be 50%.

`CCCC(=O)c1cnc2c(OCCN(C)C)cccc2c1Nc1ccccc1C` yielded an IC50 in test [1] of 520 nM. In test [2], this molecule had an inhibition of 22%.

Molecule `CCCC(=O)c1cnc2c(OCCCC(=O)Nc3ccncc3)cccc2c1Nc1ccccc1C` registered an IC50 in test [1] of 2600 nM. Moreover, the inhibition in test [2] is 46%.

As for `CCCC(=O)c1cnc2c(NCCc3cnc[nH]3)cccc2c1Nc1ccccc1C`, the IC50 in test [1] came to 1400 nM.

In the case of `CCCC(=O)c1cnc2c(OC)cccc2c1Nc1ccc(C)cc1C`, in test [1], the IC50 was 4300 nM. Further, the inhibition in test [2] amounted to 59%.

Take `CCCC(=O)c1cnc2c(Oc3ccnc(Cl)c3)cccc2c1Nc1ccccc1C`: in test [1], the IC50 was 6900 nM. In test [2], this molecule returned an inhibition of 33%.

Molecule `CCCC(=O)c1cnc2c(O)cccc2c1Nc1ccccc1C` returned an IC50 in test [1] of 3300 nM. Also, in test [2], the inhibition is 39%.

On to `CCCC(=O)c1cnc2c(OCCCN3CCCCC3)cccc2c1Nc1ccccc1C`, for which the IC50 in test [1] is 500 nM. The same molecule had an inhibition in test [2] of 31%.

In test [1], `CCCC(=O)c1cnc2c(OC)cccc2c1Nc1ccc(N)cc1C` came in with an IC50 of 1500 nM. For the same molecule, the inhibition in test [2] was 15%.

The molecule `CCCC(=O)c1cnc2c(OC)cccc2c1Nc1ccc(N(C)C)cc1C` registered an IC50 in test [1] of 2320 nM. The molecule also returned an inhibition in test [2] of 20%.

With `CCCC(=O)c1cnc2c(C(C)=O)cccc2c1Nc1ccc(O)cc1C`, in test [1], the IC50 came out at 550 nM. The inhibition in test [2] worked out at 44%.

For the molecule `CCCC(=O)c1cnc2c(OCCCN3CCOCC3)cccc2c1Nc1ccccc1C`, in test [1], half-maximal inhibition (IC50) was put at 890 nM. The molecule also returned an inhibition in test [2] of 48%.

In test [2], `CCCC(=O)c1cnc2c(CO)cccc2c1Nc1ccc(F)cc1C` had an inhibition of 55%.

In turn, `CCCC(=O)c1cnc2c(OC)cccc2c1Nc1ccc(O)cc1` returned an IC50 in test [1] of 670 nM. In test [2], this molecule returned an inhibition of 39%.

In the case of `CCCC(=O)c1cnc2c(OCCCN(C)C)cccc2c1Nc1ccc(F)cc1C`, the inhibition in test [2] was 37%.

For `CCCC(=O)c1cnc2ccc(N)cc2c1Nc1c(C)cccc1C`, inhibition in test [1] was half-maximal at 160 nM (IC50). In test [2], the inhibition is 35%.

The molecule `CCCC(=O)c1cnc2c(OC)cccc2c1Nc1ccccc1CO` came in with an inhibition in test [2] of 33%.

In test [1], `CCC(=O)c1cnc2c(O)cccc2c1Nc1ccc(F)cc1C` gave an IC50 of 1900 nM. The molecule further gave an inhibition in test [2] of 48%.

In test [1], `CCCC(=O)c1cnc2c(O)cccc2c1Nc1ccc(F)cc1C` displayed an IC50 of 7600 nM. This molecule also displayed an inhibition in test [2] of 33%.

In test [1], `CCC(=O)c1cnc2c(OCCCNc3nccs3)cccc2c1Nc1c(C)cccc1C` showed an IC50 of 1700 nM. Moreover, the inhibition in test [2] amounted to 48%.

For `CCCC(=O)c1cnc2c(C3OC3CO)cccc2c1Nc1ccccc1C` (stereo in doubt; 29b) [listing 2 of 2 here], in test [1], half-maximal inhibition (IC50) required 3100 nM.

Consider `CCCC(=O)c1cnc2c(OCCCNc3ccccn3)cccc2c1Nc1c(C)cccc1C`, for which the IC50 in test [1] came out at 900 nM. This molecule returned an inhibition in test [2] of 49%.

`CCCC(=O)c1cnc2c(OCCCO)cccc2c1Nc1c(C)cccc1C` yielded an IC50 in test [1] of 1210 nM. For the same molecule, in test [2], the inhibition turned out to be 75%.

For `CCCC(=O)c1cnc2c(OCCCN(C)CCCc3ccccc3)cccc2c1Nc1ccccc1C`, the midpoint of inhibition in test [1], the IC50, lay at 740 nM. In test [2], this molecule gave an inhibition of 52%.

In turn, `CCCC(=O)c1cnc2c(C(O)CN(C)C)cccc2c1Nc1ccccc1C` (stereo unspecified) came in with an inhibition in test [2] of 11%.

As to `CCCC(=O)c1cnc2c(COC(=O)NC)cccc2c1Nc1ccccc1C`, the IC50 in test [1] was determined as 6600 nM. Besides, in test [2], the inhibition was determined as 49%.

As to `CCC(=O)c1cnc2c(O)cccc2c1Nc1ccccc1C`, the IC50 in test [1] was 860 nM. Besides, in test [2], the inhibition worked out at 45%.

In the case of `CCCC(=O)c1cnc2c(NCCc3c[nH]cn3)cccc2c1Nc1ccccc1C`, the inhibition in test [2] turned out to be 31%.

`CCCC(=O)c1cnc2c(OCCCc3c[nH]cn3)cccc2c1Nc1c(C)cccc1C`: the inhibition in test [2] turned out to be 40%.

`CCCC(=O)c1cnc2c(OC)cccc2c1Nc1cc(CO)ccc1C` displayed an inhibition in test [2] of 25%.

Regarding `CCCC(=O)c1cnc2c(C3OC3CO)cccc2c1Nc1ccccc1C` (stereo in doubt; 29a), the inhibition in test [2] was 56%.

In test [1], `CCCC(=O)c1cnc2c(COC(=O)CC)cccc2c1Nc1ccccc1C` came in with an IC50 of 18400 nM.

The molecule `CCCC(=O)c1cnc2ccc(CO)cc2c1Nc1ccccc1C` showed an inhibition in test [2] of 46%.

Molecule `CCCC(=O)c1cnc2c(OC)cccc2c1Nc1ccc(NS(C)(=O)=O)cc1C` gave an IC50 in test [1] of 45000 nM.

In turn, `CCCC(=O)c1cnc2c(OC)cccc2c1Nc1ccccc1COC` returned an inhibition in test [2] of 43%.

In turn, `CCCC(=O)c1cnc2c(OC)cccc2c1Nc1ccc(NC(C)=O)cc1C` had an IC50 in test [1] of 12000 nM.

`CCCC(=O)c1cnc2c(OCCCc3cnc[nH]3)cccc2c1Nc1c(C)cccc1C`: in test [1], inhibition was half-maximal at 600 nM (IC50).

As for `CCCC(=O)c1cnc2c(C(O)CN3CCOCC3)cccc2c1Nc1ccccc1C` (stereo unspecified), the inhibition in test [2] worked out at 4%.

`CCCC(=O)c1cnc2c(OC)cccc2c1Nc1ccc(OCCCn2ccnc2)cc1C` yielded an IC50 in test [1] of 34000 nM.

For `CCCC(=O)c1cnc2c(OCCOCCO)cccc2c1Nc1ccc(F)cc1C`, the inhibition in test [2] came out at 49%.

For the origin of these results see ChEMBL document CHEMBL1128471, “Reversible inhibitors of the gastric (H+/K+)-ATPase. 4. Identification of an inhibitor with an intermediate duration of action” (J Med Chem, 1995).
